In general, inhibition refers to the percentage by which the read-out fell short of the control. As usually defined, the CC50 is the concentration that lowers cell viability or growth by half.

The source of these data is ChEMBL document CHEMBL1127691, “Discovery, synthesis, and bioactivity of bis(heteroaryl)piperazines. 1. A novel class of non-nucleoside HIV-1 reverse transcriptase inhibitors” (J Med Chem, 1994).

The target in assay [1] is Human immunodeficiency virus type 1 reverse transcriptase (Human immunodeficiency virus 1) (UniProt Q72547). As to the kind of experiment: In vitro inhibitory activity against HIV-1 reverse transcriptase at 100 uM. The procedure, abridged: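 Recombinant HIV-1 RT (p51/p66 heterodimer, 90–95% pure, 0.0274 μM) with poly(rA) 10 μg/mL and (dT)10 primer 5 μg/mL; 8 μM α-35S-dTTP, 50 mM Tris-HCl pH 8.3, 10 mM MgCl2, 60 mM NaCl, 20 mM DTT, 0.05% NP-40. 37 °C, 15 min; TCA-precipitated label counted on filters. Percent inhibition at 100 μM, mean of at least two determinations.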

Assay [2] in a line: Selective index is the ratio of inhibitory concentrations of cellular DNA polymerase alpha to HIV-1 reverse transcriptase. The procedure, abridged: (§1)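 Index = IC50 for cellular DNA polymerase α or δ divided by IC50 for HIV-1 RT. RT IC50 measured with recombinant RT and poly(rA):oligo(dT)10 template:primer.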
The subject of assay [3] is MT2. As to the kind of experiment: Tested for the drug concentration required to decrease HIV-1IIIb infected MT-2 cell viability compared to uninfected controls. Type of assay: functional. To be noted: Homo sapiens. The procedure, abridged: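 MT-2 cells with HIV-1 IIIb (MOI 0.001), 4-day culture. Viability by trypan blue exclusion. CC50 is the concentration lowering viability relative to uninfected controls; mostly estimated.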

A short description of assay [4]: Selective index is the ratio of inhibitory concentrations of cellular DNA polymerase delta to HIV-1 reverse transcriptase. The procedure, abridged:
as §1

For assay [5], the system named is MT2. As to the kind of experiment: Effective antiviral dose required to block the spread of HIV-1 IIIb infection in MT-2 cells by monitoring the formation of syncytia. Type of assay: functional. Conditions: Homo sapiens, read-out: ED50 (the source's name). The procedure, abridged:
(§2)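 MT-2 cells infected with HIV-1 IIIb at MOI 0.001, held at 37 °C in 5% CO2. Syncytium formation scored 4 days post-infection, at peak cytopathic effect. ED50 is the dose giving 50% reduction in syncytia; some values were estimated, and ">" means 50% was not reached at the top concentration.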

The subject of assay [6] is Human immunodeficiency virus 1. As to the kind of experiment: (§3) Effective antiviral dose required to block the spread of HIV-1D34 infection in human peripheral blood mononuclear cells. Type of assay: functional. Conditions: read-out: ED50 (the source's name). The procedure, abridged:
(§4)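 PBMC (1 × 10^6 cells) infected with HIV-1 D34 inoculum containing 1 ng p24, cultured at 37 °C in 5% CO2. Replication read as supernatant p24 at day 4. ED50 = 50% effective antiviral dose, estimated in some cases.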

Assay [7] can be described thus: Tested for the drug concentration required to decrease […] infected human peripheral blood mononuclear cell viability compared to uninfected controls. Format: functional. The procedure, abridged:
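Uninfected and HIV-1 D34-infected PBMC at 37 °C, 5% CO2. Viability taken from mitogen-stimulated cell proliferation. CC50 is the concentration lowering viability relative to uninfected controls; mostly estimated.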

The nature of assay [8]: as §3. Type of assay: functional. To be noted: read-out: ED50 (the source's name). The procedure, abridged: as §4
Assay [9] has as its system MT2. As to the kind of experiment: Effective antiviral dose required to block the spread of HIV-1 IIIb infection in MT-2 cells by monitoring the formation of syncytia. Type of assay: functional. Conditions: Homo sapiens, read-out: ED50 (the source's name). The procedure, abridged: as §2

Some results are limits rather than exact numbers.

In assay [1], `COc1ccc2[nH]c(C(=O)N3CCN(c4ncccc4NC(C)(C)C)CC3)cc2c1` yielded an inhibition of 86%. For the same compound, the Selectivity index in assay [2] and in [4] was more than 83 throughout. The same compound gave a CC50 with MT2 [3] of more than 22000 nM. Moreover, the EC50 in the assay on MT2 [5] worked out at 220 nM; in [6] it was 10 nM.
For `CCNc1cccnc1N1CCN(C(=O)c2cc3ccccc3[nH]2)CC1`, the Selectivity index is 1500 in assay [2] and 2800 in assay [4]. Further, the values for the CC50 (in the assay on MT2 [3]; in [7]) were more than 30000 nM and more than 10000 nM, respectively. Further, the EC50 came out at 300 nM with MT2 [5] and 10 nM in assay [6].
On to `CCNc1ccccc1N1CCN(C(=O)c2cc(C)c(OC)c(C)c2)CC1`, for which the inhibition in assay [1] is 21%. Besides, in assay [7], the CC50 was approximately 10000 nM. Also, in [8], the EC50 was more than 1000 nM.
With `COc1ccc2[nH]c(C(=O)N3CCN(c4ncccc4NC(C)C)CC3)cc2c1`, the inhibition in assay [1] worked out at 97%. Besides, the Selectivity index in assay [2] worked out at 1500; in assay [4] it was 8000. The CC50 with MT2 [3] is more than 25000 nM. Also, the values for the EC50 (in the assay with MT2 [5]; in assay [6]) were 300 nM and 1 nM, respectively.
On to `CC(C)(C)Nc1cccnc1N1CCN(C(=O)c2cc3cc(F)ccc3[nH]2)CC1`, for which the inhibition in assay [1] is 89%. Besides, the figures for the Selectivity index in assay [2] and in assay [4] were 233 and 1670, respectively. The same compound returned a CC50 in the assay on MT2 [3] of more than 23000 nM. The EC50 in the assay with MT2 [5] amounted to 230 nM; in assay [6], 10 nM.
In the case of `CC(C)Nc1cccnc1N1CCN(C(=O)c2cc3cc(F)ccc3[nH]2)CC1`, the inhibition in assay [1] was determined as 96%. The Selectivity index was determined as 810 in assay [2] and 10000 in [4]. For the same compound, the 50% cytotoxic concentration (CC50) in the assay with MT2 [3] is more than 26000 nM. Also, the EC50 came to 300 nM in the assay with MT2 [5] and 3 nM in assay [6].
As for `CC(C)(C)Nc1cccnc1N1CCN(C(=O)c2cc3ccccc3[nH]2)CC1`, in assay [1], the inhibition stood at 89%. Moreover, the Selectivity index in [2] was 225; in [4], 2500. Further, the CC50 was more than 2400 nM in the assay on MT2 [3] and 10000 nM in assay [7]. Further, the EC50 in the assay with MT2 [5] is 200 nM; in assay [6] it was 10 nM.
In assay [1], `CCNc1cccnc1N1CCN(C(=O)c2cc3cc(OC)ccc3[nH]2)CC1.CS(=O)(=O)O` [ATEVIRDINE SULPHATE] registered an inhibition of 92%. Besides, the Selectivity index in assay [2] was determined as 200; in assay [4], 1500. This compound had a CC50 in the assay on MT2 [3] of more than 20000 nM. The EC50 in the assay on MT2 [5] is less than 200 nM; in [6], 1 nM.
In turn, `CCNc1cccnc1N1CCN(C(=O)c2cc3cc(F)ccc3[nH]2)CC1` came in with an inhibition in assay [1] of 93%. In addition, the results for the Selectivity index in [2] and in [4] were 220 and 1670, respectively. This compound also showed a CC50 in the assay on MT2 [3] of more than 27000 nM. The EC50 with MT2 [5] was less than 300 nM; in assay [6], 1 nM.
Regarding `Cc1cn([C@H]2C[C@H](N=[N+]=[N-])[C@@H](CO)O2)c(=O)[nH]c1=O` [ZIDOVUDINE], the CC50 with MT2 [3] was found to be 123000 nM; in assay [7], 10000 nM. Further, the values for the EC50 (with MT2 [5]; in [6]) were 70 nM and 1 nM, respectively.
As to `CCNc1cccnc1N1CCN(Cc2cc(C)c(OC)c(C)c2)CC1`, in assay [1], the inhibition worked out at 73%. Besides, the Selectivity index was 30 in [2] and more than 60 in assay [4]. For the same compound, the results for the EC50 (in the assay on MT2 [9]; in assay [6]) were 2000 nM and 1000 nM, respectively. The CC50 was 15000 nM with MT2 [3] and more than 10000 nM in [7].
The compound `CC(C)Nc1cccnc1N1CCN(C(=O)c2cc3ccccc3[nH]2)CC1` gave an inhibition in assay [1] of 96%. Also, the Selectivity index in assay [2] came out at 1100; in assay [4], 10000. For the same compound, the CC50 with MT2 [3] is more than 27000 nM; in [7] it was more than 10000 nM. In addition, the EC50 in the assay on MT2 [5] is 300 nM; in assay [6] it was 1 nM.
